# miR122 inh = inhibitors of miR-122 in Huh7 cells. Huh7 miR-122 Renilla luciferase sensor, 48 h; neutral wells = 0, positive control = 100. activation (reporter increase), % at 12.5 µM. actives 0.3% (n = 340,000);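 active means mean replicate activation score at least 90 and every replicate individually at or above 90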;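 further: higher luciferase means less miR-122 activity so hits act as miR-122 inhibitors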
# CAL PDZ FP-1 = blocks peptide binding to human CAL PDZ domain | purified CAL PDZ, TMR-peptide fluorescence polarization, 1 h | inhibition, % at 20 µM | actives 0.02% (n = 330,000) | AID 504414;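 active means highest replicate inhibition of at least 40%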;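 further: plate controls were DMSO neutral control wells for no effect and unlabeled competitor peptide control wells for full effect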
#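 Material: tagged CAL PDZ domain; buffer or medium: 25 mM sodium phosphate pH 7.4, 150 mM NaCl, TCEP, IgG, Thesit; compound dosing: single point, 20 µM; schedule: 1 h incubation at room temperature before polarization reading; measured by: FP readout, S and P plane fluorescence; read-out basis: percent inhibition from loss of millipolarization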
# CAL PDZ FP-2 = CAL PDZ (human) peptide binding inhibition; Q9HD26; purified CAL PDZ, TMR-peptide fluorescence polarization, 1 h; inhibition, % at 24.9 µM; actives 0.92% (n = 300,000); AID 602252;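 active means mean inhibition of at least 30% with at least half of replicates also reaching 30%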;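 further: 0% = DMSO neutral control and 100% = excess unlabeled competitor peptide PRC23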
# F508del corr = correctors of CFTR F508del function in bronchial epithelial cells | activity (quench increase), % at 7.58 µM | AID 720511 | CFBE cells, YFP halide quenching; stimulated with forskolin plus potentiator P3; % fluorescence drop versus neutral controls | actives 0.36% (n = 350,000);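 active means mean added fluorescence quench of at least 8% versus neutral control, with both replicates also reaching 8%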;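 further: cells transiently co-express mutant CFTR-F508del with the halide-sensitive YFP; corrector assay measuring rescue of mutant channel to the surface after 24 h compound exposure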
# PGC1a acetyl inh = modulators of PGC1a acetylation | U2OS PGC1a acetylation, AlphaScreen anti-acetyl-lysine; with virally co-expressed GCN5 acetyltransferase | inhibition, % at 15.6 µM | actives 0.17% (n = 350,000);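 active means every replicate shows inhibition of at least 40%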;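 further: 0% = neutral control wells and 100% = positive control wells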
# ARNT-TACC3 inh = disrupts binding between human ARNT and TACC3; inhibition, % at 9.99 µM; actives 0.66% (n = 390,000); AlphaScreen His-ARNT PAS-B/GST-TACC3 binding, luminescence; TACC3 fragment carries E629A point mutation; AID 623870;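 active means mean inhibition of replicates at least 50% and at least half of replicates each reaching 50%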;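 further: 0% = complete ARNT plus TACC3 wells and 100% = ARNT alone without TACC3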
# Active calls of the source: *; u = inconclusive; x = no result given; + = active, no number; [ ] = dose if it differs, or a comment. The list is not random: actives were taken first. Their share in the collection is about 1.7%.
SMILES,miR122 inh,CAL PDZ FP-1,CAL PDZ FP-2,F508del corr,PGC1a acetyl inh,ARNT-TACC3 inh
COCC(=O)N1CC2(CCN(C(=O)CN3CCOCC3)CC2)c2c([nH]c3cc(OC)ccc23)[C@@H]1CO,x,x,x,-1,-3,x
CCN(C(=O)COC(=O)c1cccc2ccccc12)c1c(N)n(Cc2ccccc2)c(=O)[nH]c1=O,x,-2,-8,18*,x,10
O=C(C[C@@H]1CC[C@H](NC(=O)c2ccncc2)[C@H](CO)O1)NCC1CC1,x,x,x,1,9,-9
C[C@H]1CN([C@@H](C)CO)C(=O)c2cc(NC(=O)CCCN(C)C)ccc2O[C@H]1CN(C)C,10[16.7 µM],x,x,0,3,-1
N/C(=N\OS(=O)(=O)c1ccc2ccccc2c1)c1ccncc1,1,0,-1,x,9,-7
CCc1ccccc1N(CC(=O)NCCc1ccccc1)C(=O)CCC(=O)Nc1ccccn1,-7,0,65*,0,-21,2
C[C@H]1CN([C@@H](C)CO)S(=O)(=O)c2ccc(C#Cc3ccncc3)cc2O[C@@H]1CN(C)C(=O)C1CCC1,2[16.7 µM],x,x,4,x,-1
CO[C@H]1CC[C@H]2CCN(C)C(=O)[C@@H](C)N(C)C(=O)c3cc(C#N)ccc3OC[C@@H]1O2,x,x,x,x,x,-1
N#CCC(=O)Nc1ccc(C(=O)OCC(=O)NC(=O)Nc2ccc3c(c2)OCCO3)cc1,3,-2,62*,-1,17,-2
Cc1nn(-c2ccccc2)c2c1C(c1ccc(F)cc1F)C(C#N)=C(N)O2 (stereo unspecified),-5,-2,30*,x,4,9
Cc1c(C(=O)Nc2nc(-c3ccccn3)cs2)oc2ccccc12,-3,-6,-2,x,12,x
CCN1C(=O)CSC1=Nc1ccc(Cl)c(Cl)c1,-3,-5,0,2,-1,+
CCOC(=O)c1ccc(-n2c(C)nc3c(cnn3-c3ccccc3Cl)c2=O)cc1,-4,1,78*,x,6,-1
CCCNC(=O)N1[C@H](C#N)[C@H](c2ccc(C#Cc3ccc(F)cc3)cc2)[C@@H]1CO,x,x,x,8.4*,-2,5
COc1cccc(OC)c1C(=O)NCCOc1cc(C)cc(C)c1,-2,0,-5,-1,2,-2
C[C@@H]1CN([C@@H](C)CO)C(=O)c2cc(NS(=O)(=O)c3cccs3)ccc2O[C@@H](C)CCCCO[C@@H]1CN(C)C(=O)c1ccccc1,8[16.7 µM],x,x,2,x,0
COc1ccccc1/C=C/C(=O)NCC(=O)N/N=C/c1ccccc1,x,-3,-2,3,x,x
CCOc1ccc(CSC2=NCCN2)cc1Cl,277*,-2,-3,x,x,-7
CN(C(=O)COC(=O)/C=C/c1ccc2ccccc2n1)c1c(N)n(Cc2ccccc2)c(=O)[nH]c1=O,-5,-1,-1,-5,-3,-2
CCOc1ccccc1N(CC(=O)Nc1cccnc1)S(C)(=O)=O,9,0,1,x,-8,1
CC(=O)Nc1ccc(C(=O)CN2C(=O)NC3(CCOc4ccccc43)C2=O)c(F)c1 (stereo unspecified),x,-1,40*,4,x,x
COc1cccc(CNC(=O)C[C@@H]2CC[C@@H](NC(=O)C3CCOCC3)[C@H](CO)O2)c1,x,x,x,1,-4,29
C[C@@H]1CN([C@H](C)CO)C(=O)Cc2cc(NC(=O)Nc3cccc4ccccc34)ccc2O[C@H]1CN(C)Cc1ccc(-c2ccccc2)cc1,21[16.7 µM],x,x,3,4,x
CCOc1cc([N+](=O)[O-])cc(/C=N/NC(=O)c2c(-c3ccccc3)noc2C)c1O,-3,0,-2,x,8,57*
CCSc1nnc(NC(=O)c2cccnc2Cl)s1,-6,-1,1,x,8,-1
SMILES,miR122 inh,CAL PDZ FP-1,CAL PDZ FP-2,F508del corr,PGC1a acetyl inh,ARNT-TACC3 inh
COc1ccc(C2=Nn3c(nnc3-c3ccccc3F)SC2)cc1OC1CCOC1 (stereo unspecified),44,-4,-3,11*,x,22
O=C(NC1CCN(Cc2ccccc2)CC1)c1cc(S(=O)(=O)N2CCOCC2)ccc1Cl,-5,-2,6,15*,0,-17
NNC(=O)c1cc2ccccc2cc1O,x,0,-2,x,x,9
COc1cccc(-c2cc(C(=O)Nc3ccn(Cc4ccc(C)cc4)n3)no2)c1,-10,x,38*,-1,2,-3
C/C(=N\Nc1ccccn1)c1ccc(S(=O)(=O)NCc2ccco2)cc1,110*,-2,-3,x,x,11
COCC(=O)Nc1ccc2c(c1)OC[C@@H](C)N(C(=O)Cc1cccnc1)C[C@H](C)[C@@H](OC)CN(C)C2=O,x,x,x,1,-5,6
Fc1ccc(CNC(=S)NCc2ccc(F)cc2)cc1,x,-1,-4,1,87*,2
COc1ccc(C2NCCc3cc(OC)c(OC)cc32)cc1OC (stereo unspecified),-9,1,60*,x,-1,2
Cc1noc(C)c1COC(=O)CCc1nc2ccccc2c(=O)[nH]1,16,x,45*,x,1,-6
CC(C)Oc1ccc2nnnn2n1,-4,x,130*,x,u,0
O=C(N/N=C/c1cc(Cl)ccc1O)c1ccncc1,3,-8,-2,3,9,69*
c1ccc(CSc2ccc(-c3ccccn3)nn2)cc1,-2,-1,1,-1,7,65*
COc1ccc(C(=O)N/N=C/c2c(C)[nH]c(=O)[nH]c2=O)cc1,2,11,-4,-1,2,38*
CN(C)c1ccc(/C=C/c2ccc3c4ccccc4ccc3[n+]2-c2ccccc2)cc1,-12,8,-5,-17,44*,38
C[C@@H](NC(=O)C[C@@H]1C[C@H]2c3cc(NC(=O)C4CCOCC4)ccc3O[C@H]2[C@@H](CO)O1)c1ccccc1,4[16.7 µM],x,x,-1,-1,39
CO[C@@H]1CN(C)C(=O)c2cc(NC(=O)NC(C)C)ccc2OC[C@H](C)N(CC2CC2)C[C@@H]1C,x,x,x,0,4,-7
COc1ccc(CNC(=O)c2cc3c(c(-c4cccc(-c5ccc(C#N)cc5)c4)n2)[C@@H](CCO)N([S@](=O)C(C)(C)C)C3)cc1,x,x,x,12*,-19,21
OCCC1CN(Cc2ccc3nonc3c2)CCN1Cc1ccsc1 (stereo unspecified),7,-1,4,-4,5,-5
C[C@H](CO)N1C[C@H](C)[C@@H](CN(C)Cc2ccc(Oc3ccccc3)cc2)Oc2c(NC(=O)C3CCOCC3)cccc2C1=O,100*[16.7 µM],x,x,4,-19,x
Cc1ccc(C(=O)N/N=C\C=C\c2ccc(Br)cc2)cn1,15,-2,-2,2,3,9
C=CCNc1oc(-c2cccs2)nc1S(=O)(=O)c1ccccc1,4,4,39*,-1,-1,-3
